Measured values from different studies.
Protocols differ between the studies behind these lines.
Medium: plasma

| Structure (SMILES) | host | route | dose | notes | Cmax |
| --- | --- | --- | --- | --- | --- |
| COc1ccc([C@@H]2CN(C(=O)[C@@H](O)CO)C[C@@]2(C)[C@@H](C)O)cc1OC1CN(c2ccc(C)cn2)C1 | human | oral | 0.5 mg | single dose, healthy volunteers | 30 ng/mL |
| FC(F)(F)c1ccc(CNc2ccc(Cc3c[nH]c4ncc(Cl)cc34)cn2)cn1 | human | oral | 800 mg | multiple doses, patients | 6780 ng/mL |
| CCOc1cc2ncc(C#N)c(Nc3ccc(OCc4ccccn4)c(Cl)c3)c2cc1NC(=O)/C=C/[C@H]1CCCN1C | human | oral | 80 mg | single dose | 26.5 ng/mL |
| CC(C)(C(=O)N1CCOc2c(C#N)cncc2C1)C(F)F | human | oral | 20 mg | multiple doses, once daily | 250 ng/mL |
| CCc1nc2c(C)cc(N3CCN(CC(=O)N4CC(O)C4)CC3)cn2c1N(C)c1nc(-c2ccc(F)cc2)c(C#N)s1 | human | oral | 300 mg | single dose, fed, healthy volunteers | 3800 ng/mL |
| N#CN1C[C@H](n2nc(-c3ccc(Oc4ccc(Cl)cn4)cc3)c(C(N)=O)c2N)CCC12CC2 | human | oral | 600 mg | fasted | 1060 ng/mL |
| CO[C@@H]1[C@H](OC(=O)N2CC(CCN3CCOCC3)C2)CC[C@]2(CO2)[C@H]1[C@@]1(C)O[C@@H]1CC=C(C)C | human | subcutaneous | 0.6 mg | single dose, healthy volunteers | 2.28 ng/mL |
| CS(=O)(=O)CCNCc1ccc(-c2ccc3ncnc(Nc4ccc(OCc5cccc(F)c5)c(Cl)c4)c3c2)o1 | human | oral | 750 mg | multiple doses, twice daily, steady state, patients | 2110 ng/mL |
| CCCCC1=NC2(CCCC2)C(=O)N1Cc1ccc(-c2ccccc2S(=O)(=O)Nc2noc(C)c2C)c(COCC)c1 | human | oral | 200 mg | single dose, fasted, healthy volunteers | 5150 ng/mL |
| CC(C)(O)c1ccccc1-c1ccc2[nH]c(/C=C/c3ccc(C(F)(F)F)cc3)nc2c1 | male human | oral | 225 mg | single dose, fasted, healthy volunteers | 525 ng/mL |
| CO[C@H]1CC[C@H](N2C(=O)CNc3ncc(-c4ccc(C(C)(C)O)nc4)nc32)CC1 | human | oral | 30 mg | multiple doses, patients | 293 ng/mL |
| O=C(Nc1c(Cl)cncc1Cl)c1ccc(OC(F)F)c(OCC2CC2)c1 | human | oral | 0.375 mg | single dose, fasted | 9.2 ng/mL |
| COc1cc(C(=O)NC2CCN(C)CC2)c(F)cc1Nc1ncc(C(F)(F)F)c(Oc2cccc3c2C(=O)N(C)C3)n1 | human | oral | 50 mg | single dose, patients | 312 nM |
| CC(C)n1cc(C#N)c2cc(-n3cc(C(=O)O)cn3)ccc21 | male human | oral | 600 mg | single dose, fasted, healthy volunteers | 18200 ng/mL |
| NS(=O)(=O)NCCNc1nonc1C(=NO)Nc1ccc(F)c(Br)c1 | human | oral | 300 mg | multiple doses, twice daily, steady state, patients | 2480 nM |
| Cn1cc(-c2ccc(S(=O)(=O)[C@@H]3C[C@@H](C(=O)NC4(C#N)CC4)N(C(=O)C4(C(F)(F)F)CC4)C3)c(C(F)(F)F)c2)cn1 | human | oral | 30 mg | single dose, fasted, healthy volunteers | 212 ng/mL |
| CNCC[C@H](Oc1cccc2ccccc12)c1cccs1 | female human | oral | 60 mg | multiple doses, once daily | 54 ng/mL |
| CNC(=O)c1ccccc1Sc1ccc2c(/C=C/c3ccccn3)n[nH]c2c1 | human | oral | 5 mg | single dose, fasted | 51 ng/mL |
| CCn1c(=O)c(-c2cc(NC(=O)Nc3ccccc3)c(F)cc2Br)cc2cnc(NC)cc21 | human | oral | 250 mg | single dose, patients | 1070 ng/mL |
| COCCOc1cnc2ccn([C@H](C)c3nnc4c(F)cc(-c5cnn(C)c5)cn34)c(=O)c2c1 | human | oral | 400 mg | multiple doses, once daily, patients | 5140 ng/mL |
| COc1cc2c(Nc3ccc(Br)cc3F)ncnc2cc1OCC1CCN(C)CC1 | human | oral | 85 mg/m² | multiple doses, once daily, patients | 716 ng/mL |
